# Measurements of several laboratories.
# Each line is one published result; the experiments were not run side by side.
# Organism: Lodderomyces parapsilosis
# Effect on: microbial growth
# Technique: broth dilution
SMILES,strain,time,MIC
OC(Cn1cncn1)(Cn1cncn1)c1ccc(F)cc1F,ATCC22019,48 h,50 µg/mL
O=C1/C(=C/c2cc(O)c(O)c(O)c2)Oc2ccccc21,,,8 µg/mL
CCCCCN1CCNCC1,ATCC22019,48 h,> 31.3 µg/mL
OC(Cn1cncn1)(Cn1cncn1)c1ccc(F)cc1F,ATCC22019,,1 µg/mL
CCCCCN1CCN(CC(O)(Cn2cncn2)c2ccc(F)cc2F)CC1 (stereo not drawn),ATCC22019,48 h,15.6 µg/mL
C[C@@H]1[C@H](O)[C@@H](C)/C=C/C=C/C=C/C=C/C=C/C=C/C=C/[C@H](O[C@@H]2O[C@H](C)[C@@H](O)[C@H](N)[C@@H]2O)C[C@@H]2O[C@](O)(C[C@@H](O)C[C@@H](O)[C@H](O)CC[C@@H](O)C[C@@H](O)CC(=O)O[C@H]1C)C[C@H](O)[C@H]2C(=O)O,,,0.25 µg/mL
CCCCNS(=O)(=O)c1ccc(-c2ccc3oc(C(=O)c4cc(O)c(O)c(O)c4)cc3c2)cc1,,,8 to 16 µg/mL
C[C@@H]1[C@H](O)[C@@H](C)/C=C/C=C/C=C/C=C/C=C/C=C/C=C/[C@H](O[C@@H]2O[C@H](C)[C@@H](O)[C@H](N)[C@@H]2O)C[C@@H]2O[C@](O)(C[C@@H](O)C[C@@H](O)[C@H](O)CC[C@@H](O)C[C@@H](O)CC(=O)O[C@H]1C)C[C@H](O)[C@H]2C(=O)O,ATCC22019,,0.5 µg/mL
CN1CCN(CC(O)(Cn2cncn2)c2ccc(F)cc2F)CC1 (stereo not drawn),ATCC22019,48 h,0.975 µg/mL
